Test results taken from ChEMBL document CHEMBL1124684, “Studies on prodrugs. 10. Possible mechanism of N-dealkylation of N-masked norfloxacins having several active methylene groups” (J Med Chem, 1989).

Assays:
Mus musculus [1] = assay: Serum concentration of the liberated Norfloxacin after oral administration (100 mg/kg) in mice after 1.0 hr; format: functional, organism-based
Outline: (§1)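 Mice dosed orally at 100 mg/kg, suspended in 0.5% sodium carboxymethylcellulose. Animals killed by bleeding at 0.5, 1.0, 2.0 and 4.0 h; blood centrifuged, serum adjusted. NFLX in serum quantified by HPLC with UV detection at 280 nm. Stability of the masked compounds at pH 7.4 and 37 °C was checked beforehand by HPLC.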

Mus musculus [2] = assay: Serum concentration of the liberated Norfloxacin after oral administration (100 mg/kg) in mice after 4.0h; format: functional, organism-based; outline: as §1
[3] = (§2) Compound was evaluated for Area under curve in mice; format: ADME, organism-based; design: concentration or dose not given beside the values; settings: mouse, in vivo
Mus musculus [4] = species: Mus musculus; assay: as §2; format: ADME, organism-based; design: concentration or dose not given beside the values; settings: in vivo
Mus musculus [5] = assay: Serum concentration of the liberated Norfloxacin after oral administration 100 mg/kg in mice after the 0.5 h; format: functional, organism-based; design: dose 100 mg/kg; outline: as §1
Mus musculus [6] = assay: Serum concentration of the liberated Norfloxacin after oral administration 100 mg/kg in mice after the 2.0 h; format: functional, organism-based; design: dose 100 mg/kg; outline: as §1
Mus musculus [7] = assay: (§3) Serum concentration of the liberated Norfloxacin after oral administration (100 mg/kg) in mice after 0.5 hr; format: functional, organism-based; outline: as §1
Mus musculus [8] = assay: Serum concentration of the liberated Norfloxacin after oral administration (100 mg/kg) in mice after 2.0 hr; format: functional, organism-based; outline: as §1
Mus musculus [9] = assay: Serum concentration of the liberated Norfloxacin after oral administration 100 mg/kg in mice after the 4.0 h; format: functional, organism-based; design: dose 100 mg/kg; outline: as §1
Mus musculus [10] = assay: Serum concentration of the liberated Norfloxacin after oral administration 100 mg/kg in mice after the 1.0 h; format: functional, organism-based; design: dose 100 mg/kg; outline: as §1
Mus musculus [11] = assay: Serum concentration of the liberated Norfloxacin after oral administration (100 mg/kg) in mice after 2.0h; ND is not detected; format: functional, organism-based; outline: as §1
Mus musculus [12] = assay: Serum concentration of the liberated Norfloxacin after oral administration (100 mg/kg) in mice after 0.5 hr; ND is not detected; format: functional, organism-based; outline: as §1
Mus musculus [13] = assay: Serum concentration of the liberated Norfloxacin after oral administration (100 mg/kg) in mice after 1.0h; ND is not detected; format: functional, organism-based; outline: as §1
Mus musculus [14] = assay: Serum concentration of the liberated Norfloxacin after oral administration (100 mg/kg) in mice after 4.0h; ND is not detected; format: functional, organism-based; outline: as §1
Mus musculus [15] = assay: as §3; format: functional, organism-based; outline: as §1; remark: listed apart in the source

**Q.** Which results are given for `CCn1cc(C(=O)O)c(=O)c2cc(F)c(N3CCN(CC#N)CC3)cc21`?
**A.** Serum concentration (Mus musculus [1]): 0.75 µg/mL; Serum concentration (Mus musculus [2]): 0.63 µg/mL; AUC [3]: 3060 ng·h/mL; AUC (Mus musculus [4]): 3060 ng·h/mL; Serum concentration (Mus musculus [5]): 0.29 µg/mL; Serum concentration (Mus musculus [6]): 1.15 µg/mL; Serum concentration (Mus musculus [7]): 0.29 µg/mL; Serum concentration (Mus musculus [8]): 1.15 µg/mL; Serum concentration (Mus musculus [9]): 0.63 µg/mL; Serum concentration (Mus musculus [10]): 0.75 µg/mL

**Q.** Which Serum concentration (Mus musculus [1]) does the source give for `CCn1cc(C(=O)O)c(=O)c2cc(F)c(N3CCNCC3)cc21` [NORFLOXACIN] here?
**A.** Its Serum concentration is 2.02 µg/mL.

**Q.** What about the Serum concentration (Mus musculus [2]) of the same compound?
**A.** The Serum concentration was 0.56 µg/mL.

**Q.** What about the AUC [3] of the same compound?
**A.** Its AUC is 6490 ng·h/mL.

**Q.** And the AUC (Mus musculus [4])?
**A.** The AUC was 6490 ng·h/mL.

**Q.** And the Serum concentration (Mus musculus [5])?
**A.** Its Serum concentration is 3.47 µg/mL.

**Q.** What about the Serum concentration (Mus musculus [6]) of the same compound?
**A.** Its Serum concentration is 1.12 µg/mL.

**Q.** And the Serum concentration (Mus musculus [7])?
**A.** The Serum concentration was 3.47 µg/mL.

**Q.** What about the Serum concentration (Mus musculus [8]) of the same compound?
**A.** The Serum concentration was 1.12 µg/mL.

**Q.** What about the Serum concentration (Mus musculus [9]) of the same compound?
**A.** Its Serum concentration is 0.56 µg/mL.

**Q.** And the Serum concentration (Mus musculus [10])?
**A.** The Serum concentration was 2.02 µg/mL.

**Q.** For `CCn1cc(C(=O)O)c(=O)c2cc(F)c(N3CCN(C(C)C(C)=O)CC3)cc21` (stereo not drawn), which Serum concentration (Mus musculus [1]) is on record?
**A.** Its Serum concentration is 1.68 µg/mL.

**Q.** What about the Serum concentration (Mus musculus [2]) of the same compound?
**A.** Its Serum concentration is 0.63 µg/mL.

**Q.** And the AUC [3]?
**A.** The AUC was 5710 ng·h/mL.

**Q.** What about the AUC (Mus musculus [4]) of the same compound?
**A.** Its AUC is 5710 ng·h/mL.

**Q.** What about the Serum concentration (Mus musculus [5]) of the same compound?
**A.** Its Serum concentration is 2.63 µg/mL.

**Q.** And the Serum concentration (Mus musculus [6])?
**A.** The Serum concentration was 1.67 µg/mL.

**Q.** And the Serum concentration (Mus musculus [7])?
**A.** The Serum concentration was 2.63 µg/mL.

**Q.** And the Serum concentration (Mus musculus [8])?
**A.** The Serum concentration was 1.67 µg/mL.

**Q.** And the Serum concentration (Mus musculus [9])?
**A.** The Serum concentration was 0.63 µg/mL.

**Q.** And the Serum concentration (Mus musculus [10])?
**A.** Its Serum concentration is 1.68 µg/mL.

**Q.** Which Serum concentration (Mus musculus [11]) does the source give for `CCn1cc(C(=O)O)c(=O)c2cc(F)c(N3CCN(CC(C)O)CC3)cc21` (stereo not drawn) here?
**A.** The Serum concentration was “Not detected”.

**Q.** What about the Serum concentration (Mus musculus [12]) of the same compound?
**A.** Its Serum concentration is “Not detected”.

**Q.** And the Serum concentration (Mus musculus [13])?
**A.** The Serum concentration was “Not detected”.

**Q.** And the Serum concentration (Mus musculus [14])?
**A.** Its Serum concentration is “Not detected”.

**Q.** With `CCn1cc(C(=O)O)c(=O)c2cc(F)c(N3CCN(CC(C)=O)CC3)cc21` as the compound, how does the Serum concentration (Mus musculus [1]) read?
**A.** Its Serum concentration is 5.74 µg/mL.

**Q.** And the Serum concentration (Mus musculus [15])?
**A.** Its Serum concentration is 6.33 µg/mL.

**Q.** And the Serum concentration (Mus musculus [2])?
**A.** Its Serum concentration is 2.62 µg/mL.

**Q.** And the AUC [3]?
**A.** The AUC was 22000 ng·h/mL.

**Q.** And the AUC (Mus musculus [4])?
**A.** The AUC was 22010 ng·h/mL.

**Q.** And the Serum concentration (Mus musculus [6])?
**A.** The Serum concentration was 3.96 µg/mL.

**Q.** What about the Serum concentration (Mus musculus [7]) of the same compound?
**A.** Its Serum concentration is 6.33 µg/mL.

**Q.** What about the Serum concentration (Mus musculus [8]) of the same compound?
**A.** Its Serum concentration is 3.96 µg/mL.

**Q.** And the Serum concentration (Mus musculus [9])?
**A.** The Serum concentration was 2.62 µg/mL.

**Q.** What about the Serum concentration (Mus musculus [10]) of the same compound?
**A.** The Serum concentration was 5.74 µg/mL.

**Q.** With `CCn1cc(C(=O)O)c(=O)c2cc(F)c(N3CCN(C(C)(C)C(C)=O)CC3)cc21` as the compound, how does the Serum concentration (Mus musculus [11]) read?
**A.** The Serum concentration was “Not detected”.

**Q.** And the Serum concentration (Mus musculus [12])?
**A.** Its Serum concentration is “Not detected”.

**Q.** What about the Serum concentration (Mus musculus [13]) of the same compound?
**A.** The Serum concentration was “Not detected”.

**Q.** And the Serum concentration (Mus musculus [14])?
**A.** Its Serum concentration is “Not detected”.

**Q.** For `CCOC(=O)CN1CCN(c2cc3c(cc2F)c(=O)c(C(=O)O)cn3CC)CC1`, which Serum concentration (Mus musculus [1]) is on record?
**A.** The Serum concentration was 1.37 µg/mL.

**Q.** And the Serum concentration (Mus musculus [2])?
**A.** Its Serum concentration is 0.42 µg/mL.

**Q.** And the AUC [3]?
**A.** The AUC was 3900 ng·h/mL.

**Q.** And the AUC (Mus musculus [4])?
**A.** The AUC was 3900 ng·h/mL.

**Q.** And the Serum concentration (Mus musculus [5])?
**A.** The Serum concentration was 3.77 µg/mL.

**Q.** What about the Serum concentration (Mus musculus [6]) of the same compound?
**A.** The Serum concentration was 0.38 µg/mL.

**Q.** What about the Serum concentration (Mus musculus [7]) of the same compound?
**A.** Its Serum concentration is 3.77 µg/mL.

**Q.** And the Serum concentration (Mus musculus [8])?
**A.** The Serum concentration was 0.38 µg/mL.

**Q.** And the Serum concentration (Mus musculus [9])?
**A.** The Serum concentration was 0.42 µg/mL.

**Q.** And the Serum concentration (Mus musculus [10])?
**A.** The Serum concentration was 1.37 µg/mL.
